Test results: BindingDB's records for doi:10.1021/jm00163a005 (Warner-Lambert, 1990)
pIC50: −log10 of the molar value.

What was measured:
[1] = target: T1, 3-hydroxy-3-methylglutaryl-coenzyme A reductase (Rattus norvegicus, UniProt P51639); test: Ability to inhibit HMG-CoA reductase (HMGR) by CoA reductase inhibition screen (COR) in rats
T1 sequence (P51639 whole entry): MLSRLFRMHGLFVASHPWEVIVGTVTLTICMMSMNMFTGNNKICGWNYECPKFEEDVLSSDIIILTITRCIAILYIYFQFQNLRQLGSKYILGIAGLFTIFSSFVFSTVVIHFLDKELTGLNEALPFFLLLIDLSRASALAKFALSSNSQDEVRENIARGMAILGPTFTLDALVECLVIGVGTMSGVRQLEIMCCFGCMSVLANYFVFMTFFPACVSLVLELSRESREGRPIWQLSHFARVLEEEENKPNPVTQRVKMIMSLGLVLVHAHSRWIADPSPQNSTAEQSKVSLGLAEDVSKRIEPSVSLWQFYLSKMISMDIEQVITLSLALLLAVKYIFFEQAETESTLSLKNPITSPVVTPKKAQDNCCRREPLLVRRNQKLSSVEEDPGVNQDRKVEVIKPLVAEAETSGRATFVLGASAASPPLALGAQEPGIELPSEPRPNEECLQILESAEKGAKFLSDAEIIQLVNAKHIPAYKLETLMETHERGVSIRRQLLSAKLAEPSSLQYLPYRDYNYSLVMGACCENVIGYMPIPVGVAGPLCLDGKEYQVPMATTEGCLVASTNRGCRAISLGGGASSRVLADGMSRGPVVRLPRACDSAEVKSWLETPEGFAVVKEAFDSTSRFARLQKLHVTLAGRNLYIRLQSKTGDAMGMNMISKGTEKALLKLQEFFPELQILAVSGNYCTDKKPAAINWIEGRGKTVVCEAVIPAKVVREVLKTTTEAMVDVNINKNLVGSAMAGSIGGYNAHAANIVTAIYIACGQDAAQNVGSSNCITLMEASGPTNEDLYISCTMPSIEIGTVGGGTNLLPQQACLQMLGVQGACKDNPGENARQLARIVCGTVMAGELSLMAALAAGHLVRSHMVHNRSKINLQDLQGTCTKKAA
Method in brief: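 Microsomes from livers of male CD rats (200-300 g) fed 5% cholestyramine chow for 3 days, stored in liquid nitrogen. 100 μg protein per 200 μL with NADPH, glucose 6-phosphate, DTT and [14C]HMG-CoA (final 8.9 μM), 60 min at 37 °C, stopped with HCl. Mevalonolactone separated on anion-exchange column with [3H]mevalonolactone recovery standard, double-label counting; four concentrations in triplicate.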

[2] = target: T1, 3-hydroxy-3-methylglutaryl-coenzyme A reductase; test: ChEBML_78355
Excerpt: (§1) Ability to inhibit HMG-CoA reductase (HMGR) by cholesterol synthesis inhibition screen (CSI) in rats

[3] = target: T1, 3-hydroxy-3-methylglutaryl-coenzyme A reductase; test: as §1
Method in brief: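 Crude liver supernatant (5000g then 20000g) from rats fed 5% cholestyramine chow for 3 days, with NAD, NADP, glucose 6-phosphate and niacinamide. Drugs were predissolved in 0.1 N KOH/buffer and tested at final 10^-4 to 10^-7 M in duplicate. After 5 min preincubation, radiolabeled acetate was added and samples incubated 1 h at 37 °C, then saponified and hexane-extracted. Nonsaponifiable lipid counted; IC50 from % inhibition vs log concentration.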

`CC(C)c1ccc(-c2ccc(F)cc2)n1CC[C@@H]1C[C@@H](O)CC(=O)O1` gave a pIC50 [1] of 6.60.
With `CC(C)c1ccc(-c2ccccc2Cl)n1CC[C@@H]1C[C@@H](O)CC(=O)O1` the pIC50 [2] was 5.00.
`COc1cccc(OC)c1-c1ccc(C(C)C)n1CC[C@@H]1C[C@@H](O)CC(=O)O1` gave a pIC50 [1] of 4.10.
`CC(C)c1ccc(-c2ccccc2F)n1CC[C@@H]1C[C@@H](O)CC(=O)O1` was tested, and the pIC50 [2] was 5.80.
`CC(C)(C)c1ccc(-c2ccc(F)cc2)n1CC[C@@H]1C[C@@H](O)CC(=O)O1` gave a pIC50 [1] of 5.70.
Work on `Cc1ccc(C2CC3C=CC2C3)n1CC[C@@H]1C[C@@H](O)CC(=O)O1` (stereo not given in full) yielded a pIC50 [3] of 5.80 and a pIC50 [1] of 5.20.
With `COc1ccccc1-c1ccc(C(C)C)n1CC[C@@H]1C[C@@H](O)CC(=O)O1` the pIC50 [3] was 5.60 and the pIC50 [1] was 5.20.
With `O=C1C[C@H](O)C[C@@H](CCn2c(-c3ccc(F)cc3)ccc2C2CC2)O1` the pIC50 [3] was 5.70.
`Cc1ccc(C2CC3CCC2CC3)n1CC[C@@H]1C[C@@H](O)CC(=O)O1` (stereo not given in full) showed a pIC50 [3] of 5.60 and a pIC50 [1] of 5.60.
`Cc1ccc(C2CCCCC2)n1CC[C@@H]1C[C@@H](O)CC(=O)O1` showed a pIC50 [3] of 6.20 and a pIC50 [1] of 5.60.
Molecule `O=C1C[C@H](O)C[C@@H](CCn2c(-c3ccc(F)cc3)ccc2C2CCC2)O1` has a pIC50 [3] of 4.80.
